Laboratory results: ChEMBL document CHEMBL1142527, “Tricyclic [1,2,4]triazine 1,4-dioxides as hypoxia selective cytotoxins” (J Med Chem, 2008)

What was measured:
[1] = Solubility at 22 degC in culture medium in presence of 5% fetal calf serum; type: physicochemical; settings: culture medium with 5% fetal calf serum; read-out: solubility
Outline: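 Solubility of the HCl salts is determined in culture medium containing 5% fetal calf serum at 22 °C.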

HT-29 [2] = test: Cytotoxicity against human HT-29 cells after 4 hrs under strict hypoxic condition; type: functional, cell-based; settings: Homo sapiens, HT-29, 4 h
HT-29 [3] = test: Hypoxic cytotoxicity ratio, ratio of aerobic IC50 to anoxic IC50 for human HT-29 cells; type: functional
SiHa [4] = test: Cytotoxicity against human SiHa cells after 4 hrs under strict hypoxic condition; type: functional, cell-based; settings: Homo sapiens, SiHa, 4 h
SiHa [5] = test: Hypoxic cytotoxicity ratio, ratio of aerobic IC50 to anoxic IC50 for human SiHa cells; type: functional
HT-29 [6] = test: Metabolic stability in human HT-29 multicellular layer assessed as apparent first-order rate constant under anoxic condition; type: ADME, cell-based
Outline: (§1)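 Stirred single-cell suspensions of anoxic HT29 cells are exposed for 3 h at a drug concentration giving roughly one log kill by 1 h. Clonogenic survival is followed, and extracellular drug is monitored by HPLC. Concentration-time data are fitted for the apparent first-order metabolic rate constant k_met, scaled to MCL cell density. CT₁₀ and M₁₀ (drug metabolized at 10% survival) are interpolated from the fitted PK/PD model.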

HT-29 [7] = test: Cytotoxicity against human HT-29 cells assessed as AUC-time curve providing 10% surviving fraction by clonogenic assay; type: functional
HT-29 [8] = test: Drug metabolism in human HT-29 cells assessed as amount of drug metabolized for one log of cell kill at their CT10 concentration for 1 hr; type: ADME, cell-based; settings: ht-29, 1 h; outline: as §1
HT-29 [9] = test: Drug diffusion coefficient in human HT-29 multicellular layer under 95% oxygen by liquid scintillation counting; type: ADME, cell-based
Outline: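 Tissue diffusion coefficient D measured in HT29 multicellular layers held under 95% O₂ to suppress bioreductive metabolism. Reported as ×10⁻⁷ cm²s⁻¹.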

CCN(CC)CCNc1n[n+]([O-])c2cc3c(cc2[n+]1[O-])OCC3
solubility [1]: 47 mM | IC50 (HT-29 [2]): 10 µM | Ratio IC50 (HT-29 [3]): 113 | IC50 (SiHa [4]): 3.4 µM | Ratio IC50 (SiHa [5]): 122 | Activity (HT-29 [6]): 0.26 min⁻¹ | Activity (HT-29 [7]): 58 µM·h | Activity (HT-29 [8]): 1718 µM

CCNc1n[n+]([O-])c2cc3c(cc2[n+]1[O-])CN(C)CC3
solubility [1]: > 47 mM | IC50 (HT-29 [2]): 2.6 µM | Ratio IC50 (HT-29 [3]): 59 | IC50 (SiHa [4]): 1.1 µM | Ratio IC50 (SiHa [5]): 100

CCN(CC)CCNc1n[n+]([O-])c2cc3c(cc2[n+]1[O-])CCC3
solubility [1]: 48 mM | IC50 (HT-29 [2]): 4.1 µM | Ratio IC50 (HT-29 [3]): 61 | IC50 (SiHa [4]): 1.1 µM | Ratio IC50 (SiHa [5]): 133 | Activity (HT-29 [6]): 1.08 min⁻¹ | Activity (HT-29 [7]): 36.3 µM·h | Activity (HT-29 [8]): 4521 µM

CC1Cc2cc3c(cc2C1)[n+]([O-])c(CCCO)n[n+]3[O-] (stereo not given)
solubility [1]: 10 mM | IC50 (HT-29 [2]): 13 µM | Ratio IC50 (HT-29 [3]): 80 | IC50 (SiHa [4]): 8 µM | Ratio IC50 (SiHa [5]): 104 | Activity (HT-29 [6]): 0.24 min⁻¹ | Activity (HT-29 [7]): 85.3 µM·h | Activity (HT-29 [8]): 2394 µM

CCc1n[n+]([O-])c2cc3c(cc2[n+]1[O-])CC(CN1CCOCC1)C3 (stereo not given)
solubility [1]: 43 mM | IC50 (HT-29 [2]): 4.8 µM | Ratio IC50 (HT-29 [3]): 31 | IC50 (SiHa [4]): 2.4 µM | Ratio IC50 (SiHa [5]): 62 | Activity (HT-29 [6]): 0.54 min⁻¹ | Activity (HT-29 [7]): 24.1 µM·h | Activity (HT-29 [8]): 1544 µM

Nc1n[n+]([O-])c2cc3c(cc2[n+]1[O-])CCC3
solubility [1]: 3 mM | IC50 (HT-29 [2]): 15.2 µM | Ratio IC50 (HT-29 [3]): 27 | IC50 (SiHa [4]): 8.3 µM | Ratio IC50 (SiHa [5]): 31 | Activity (HT-29 [6]): 0.47 min⁻¹ | Activity (HT-29 [7]): 106 µM·h | Activity (HT-29 [8]): 7735 µM

[O-][n+]1nc(CCCN2CCOCC2)[n+]([O-])c2cc3c(cc21)CC(CO)C3 (stereo not given)
solubility [1]: 48 mM | IC50 (HT-29 [2]): 2.4 µM | Ratio IC50 (HT-29 [3]): 121 | IC50 (SiHa [4]): 1.8 µM | Ratio IC50 (SiHa [5]): 206 | Activity (HT-29 [6]): 0.9 min⁻¹ | Activity (HT-29 [7]): 24.4 µM·h | Activity (HT-29 [8]): 2533 µM

CCc1n[n+]([O-])c2cc3c(cc2[n+]1[O-])CC(CO)C3 (stereo not given)
solubility [1]: 5 mM | IC50 (HT-29 [2]): 17 µM | Ratio IC50 (HT-29 [3]): 45 | IC50 (SiHa [4]): 6.5 µM | Ratio IC50 (SiHa [5]): 48 | Activity (HT-29 [6]): 0.47 min⁻¹ | Activity (HT-29 [7]): 49.7 µM·h | Activity (HT-29 [8]): 2096 µM

CCc1n[n+]([O-])c2cc3c(cc2[n+]1[O-])CC(CCO)C3 (stereo not given)
solubility [1]: 2 mM | IC50 (HT-29 [2]): 7.7 µM | Ratio IC50 (HT-29 [3]): 102 | IC50 (SiHa [4]): 2.9 µM | Ratio IC50 (SiHa [5]): 86 | Activity (HT-29 [6]): 0.54 min⁻¹ | Activity (HT-29 [7]): 41.3 µM·h | Activity (HT-29 [8]): 2641 µM

[O-][n+]1nc(NCCCN2CCOCC2)[n+]([O-])c2cc3c(cc21)CCO3
solubility [1]: 46 mM | IC50 (HT-29 [2]): 49 µM | Ratio IC50 (HT-29 [3]): 6 | IC50 (SiHa [4]): 29 µM | Ratio IC50 (SiHa [5]): 14 | Activity (HT-29 [6]): 0.23 min⁻¹ | Activity (HT-29 [7]): 82.1 µM·h | Activity (HT-29 [8]): 2155 µM

CCc1n[n+]([O-])c2cc3c(cc2[n+]1[O-])CC(CCN1CCOCC1)C3 (stereo not given)
solubility [1]: > 51 mM | IC50 (HT-29 [2]): 3.6 µM | Ratio IC50 (HT-29 [3]): 36 | IC50 (SiHa [4]): 1.3 µM | Ratio IC50 (SiHa [5]): 84 | Activity (HT-29 [6]): 0.54 min⁻¹ | Activity (HT-29 [7]): 15.8 µM·h | Activity (HT-29 [8]): 984 µM

[O-][n+]1nc(NCCCN2CCOCC2)[n+]([O-])c2cc3c(cc21)OCC3
solubility [1]: > 49 mM | IC50 (HT-29 [2]): 22 µM | Ratio IC50 (HT-29 [3]): 8 | IC50 (SiHa [4]): 3.4 µM | Ratio IC50 (SiHa [5]): 28 | Activity (HT-29 [6]): 0.2 min⁻¹ | Activity (HT-29 [7]): 116 µM·h | Activity (HT-29 [8]): 2660 µM

COc1ccc2c(c1)[n+]([O-])c(NCCN(C)C)n[n+]2[O-]
Ratio IC50 (HT-29 [3]): 89 | D (HT-29 [9]): 2.3e-07 cm²/s | Activity (HT-29 [6]): 0.54 min⁻¹ | Activity (HT-29 [7]): 26.1 µM·h | Activity (HT-29 [8]): 1635 µM

CC1Cc2cc3c(cc2C1)[n+]([O-])c(CCCN1CCOCC1)n[n+]3[O-] (stereo not given)
solubility [1]: 36 mM | Activity (HT-29 [6]): 0.96 min⁻¹ | Activity (HT-29 [8]): 2059 µM

CCNc1n[n+]([O-])c2cc3c(cc2[n+]1[O-])CC(N(C)C)C3 (stereo not given)
solubility [1]: 46 mM

[O-][n+]1nc(CCCN2CCOCC2)[n+]([O-])c2cc3c(cc21)CCO3
solubility [1]: 51 mM | IC50 (HT-29 [2]): 8.9 µM | Ratio IC50 (HT-29 [3]): 25 | IC50 (SiHa [4]): 5.1 µM | Ratio IC50 (SiHa [5]): 43 | Activity (HT-29 [6]): 0.31 min⁻¹ | Activity (HT-29 [7]): 27.6 µM·h | Activity (HT-29 [8]): 986 µM

CCc1n[n+]([O-])c2cc3c(cc2[n+]1[O-])CN(C)CC3
solubility [1]: > 47 mM | IC50 (HT-29 [2]): 13.1 µM | Ratio IC50 (HT-29 [3]): 2 | IC50 (SiHa [4]): 3.1 µM | Ratio IC50 (SiHa [5]): 6
